Screening results (PubChem BioAssay)
SUMO Mot1 rescue = yeast Mot1-301 growth rescue at high temperature, primary screen, SUMOylation pathway inhibitor project, S. cerevisiae, ATP luminescence, 38.5C. S. cerevisiae Mot1-301 growth rescue; percent above DMSO median, 100 means doubled. growth rescue, % at 18.8 µM. hit rate 1% among 320,000. AID 2716, 2010;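 active means every valid replicate shows activation above 250% relative to neutral control wells; inactive means the rest, any valid replicate at or below 250%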
WT yeast gro inh = growth inhibition of WT strain, primary screen, mitochondrial fusion inhibitor project, WT and mutant strains, chemical genetic; mitochondrial fusion phenotypic screen; inhibition, % at 10 µM; hit rate 2.1% among 190,000; AID 1362, 2008; in the data active means inhibition above about 58%; tested in S. cerevisiae
Beta apoptosis = inhibitors of cytokine-induced beta cell apoptosis, primary screen, luminescence; INS-1E cytokine-induced death, ATP luminescence, 48 h; percent of positive-control rescue, neutral wells zero; protection from apoptosis, % (no concentration beside the values); hit rate 0.8% among 300,000;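 active means Every replicate reaches about 75%, or at least half do and their mean reaches it too, limit read from the data; inconclusive means At least half of replicates reach the limit but their mean does not; inactive means Under half of replicates reach the limit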;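 further: higher means more ATP so stronger rescue from cytokine killing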
Efflux pump mplx = inhibitors of Candida efflux pumps in yeast, primary screen, S. cerevisiae, Nile Red, multiplex; S. cerevisiae Candida pump triplex; inhibition, % at 10 µM; hit rate 0.44% among 330,000; AID 485275, 2010;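 active means plate passing quality check with inhibition over a set limit, or well fluorescence over plate mean plus 4 SD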;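 further: Nile Red retained in pooled yeast measured as flow cytometry median fluorescence; higher means more Nile Red kept so more efflux inhibition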
CSC inhib = cancer stem cell viability inhibitors, primary screen, luminescence | cancer stem cell-like cells viability | AID 2717, 2010 | inhibition, % at 7.5 µM | hit rate 1.1% among 300,000; in the data active means inhibition above about 75%; inconclusive means no clear call, values can overlap the other calls; tested in HMLE shEcad cells
T cruzi repl = inhibitors of intracellular T. cruzi growth, primary screen, luminescence, NIH3T3 host cells; T. cruzi beta-gal in NIH3T3, 90 h; inhibition, % (test concentration not listed); hit rate 1.4% among 300,000;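 active means mean inhibition across valid replicates above about 55%, limit read from the data; inconclusive means mean below that limit but half or more replicates reach it; inactive means mean below it, under half of replicates reach it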;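 further: signal also drops with host cell toxicity which is not excluded here; higher percent means less beta-gal luminescence so fewer parasites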
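Assay system: NIH/3T3 host cells with β-galactosidase reporter T. cruzi; input: 5,000 host fibroblasts per well; compound: single 50 nL compound addition per well in DMSO; timing: ≥90 h infection period, 3 h prior cell attachment; measured by: GalScreen β-gal luminescence, detergent lysis, 60 min; evaluation: percent inhibition of parasite-derived β-gal signal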
A number is an active result; ! = not active in a repeat. A selection: hits, their analogues and other compounds. The true share with any hit is near 4.8%.

How did CCc1ccc(S(=O)(=O)Nc2cc(SCC(=O)O)c(O)c3ccccc23)cc1 do in these assays?
SUMO Mot1 rescue: inactive; WT yeast gro inh: inactive; Beta apoptosis: inactive; Efflux pump mplx: inactive; CSC inhib: 114; T cruzi repl: inactive

What do the screens show for `CCOC(=O)Nc1ccc2c(c1)N(C(=O)CN1CCN(C)CC1)c1ccccc1S2`?
SUMO Mot1 rescue: inactive; WT yeast gro inh: inactive; Beta apoptosis: inactive; Efflux pump mplx: inactive; CSC inhib: inactive; T cruzi repl: 71.2

What do the screens show for `CN(C)C(CNS(=O)(=O)c1ccc2ccccc2c1)c1ccccc1` (stereo unspecified)?
SUMO Mot1 rescue: inactive; Beta apoptosis: inactive; Efflux pump mplx: inactive; CSC inhib: 82; T cruzi repl: inactive

How did CC1CCCN(C(=O)CNS(=O)(=O)c2cccs2)C1 (stereo unspecified) do in these assays?
SUMO Mot1 rescue: inactive; Beta apoptosis: inactive; Efflux pump mplx: inactive; CSC inhib: inactive; T cruzi repl: inactive

How did CCCCCCC1CCC(c2nc(-c3ccncc3)no2)CC1 (stereo unspecified) do in these assays?
SUMO Mot1 rescue: inactive; WT yeast gro inh: 79; Beta apoptosis: inactive; Efflux pump mplx: inactive; CSC inhib: inactive; T cruzi repl: inactive

Results for Cc1nn(C)cc1C(C(=O)NC1CCCCC1)N(C(=O)Cn1nnc2ccccc21)c1ccc(F)cc1 (stereo unspecified) ?
SUMO Mot1 rescue: inactive; WT yeast gro inh: inactive; Beta apoptosis: inactive; Efflux pump mplx: inactive; CSC inhib: inactive; T cruzi repl: inactive

Results for CCCc1ccc(C(=O)NNC(=O)c2ccc(Br)cc2)cc1 ?
SUMO Mot1 rescue: inactive; WT yeast gro inh: inactive; Beta apoptosis: inactive; Efflux pump mplx: inactive; CSC inhib: inactive; T cruzi repl: inactive

How did O=[N+]([O-])c1ccc(Cl)cc1Sc1nc2ccccc2o1 do in these assays?
SUMO Mot1 rescue: inactive; WT yeast gro inh: inactive; Beta apoptosis: inactive; Efflux pump mplx: inactive; CSC inhib: inactive; T cruzi repl: inactive

Results for O=C(/C=C/c1ccccc1Cl)c1cccnc1 ?
SUMO Mot1 rescue: 275; WT yeast gro inh: inactive; Beta apoptosis: inactive; Efflux pump mplx: inactive; CSC inhib: inactive; T cruzi repl: inactive

How did Nc1c(C(=O)Nc2ccc3c(c2)OCCO3)nnn1Cc1cccc(F)c1 do in these assays?
SUMO Mot1 rescue: inactive; Beta apoptosis: inactive; Efflux pump mplx: inactive; CSC inhib: inactive; T cruzi repl: inactive

Results for CCOC(=O)C(CC)n1nc(C)n2c(cc3occc32)c1=O (stereo unspecified) ?
SUMO Mot1 rescue: inactive; WT yeast gro inh: inactive; Beta apoptosis: inactive; Efflux pump mplx: inactive; CSC inhib: inactive; T cruzi repl: inactive

What do the screens show for `CCc1sc(C(=O)NC2CCN(C)CC2)cc1Br`?
SUMO Mot1 rescue: inactive; WT yeast gro inh: inactive; Beta apoptosis: inactive; Efflux pump mplx: inactive; CSC inhib: inactive; T cruzi repl: 62

Results for O=C(Nc1ncc(Br)s1)C(Cc1ccccc1)n1cccc1 (stereo unspecified) ?
SUMO Mot1 rescue: inactive; WT yeast gro inh: 82.3; Beta apoptosis: inactive; Efflux pump mplx: inactive; CSC inhib: inactive; T cruzi repl: inactive

Results for CN1CCN(c2ccc(Cl)cc2NC(=O)/C=C/c2ccc(F)cc2)CC1 ?
SUMO Mot1 rescue: inactive; WT yeast gro inh: 83; Beta apoptosis: inactive; Efflux pump mplx: inactive; CSC inhib: inactive; T cruzi repl: inactive

What do the screens show for `COc1cc(CSc2nnnn2-c2ccc(C)cc2)cc(OC)c1OC`?
SUMO Mot1 rescue: inactive; WT yeast gro inh: inactive; Beta apoptosis: 102; Efflux pump mplx: inactive; CSC inhib: inactive; T cruzi repl: inactive

Results for Nc1c(N(CCC2=CCCCC2)C(=O)c2ccc([N+](=O)[O-])o2)c(=O)[nH]c(=O)n1Cc1ccccc1 ?
SUMO Mot1 rescue: inactive; Beta apoptosis: inactive; Efflux pump mplx: inactive; CSC inhib: inactive; T cruzi repl: 66.0

What do the screens show for `COc1ccccc1CN=Cc1[nH]c2ccc(Br)c(Cl)c2c1O`?
SUMO Mot1 rescue: inactive; WT yeast gro inh: 67; Beta apoptosis: inactive; Efflux pump mplx: inactive; CSC inhib: inactive; T cruzi repl: inactive

Results for CCN1/C(=C\C(=S)Nc2ccccc2)Sc2ccccc21 ?
SUMO Mot1 rescue: inactive; WT yeast gro inh: 69; Beta apoptosis: inactive; Efflux pump mplx: inactive; CSC inhib: inactive; T cruzi repl: inactive

Results for COc1ccc(NC(=S)NC(NC(=O)c2ccc(Cl)cc2Cl)C(Cl)(Cl)Cl)c([N+](=O)[O-])c1 (stereo unspecified) ?
SUMO Mot1 rescue: inactive; WT yeast gro inh: 68; Efflux pump mplx: inactive; T cruzi repl: inactive

What do the screens show for `O=C(NC1CCSC1=O)C1CC(=O)N(c2ccc(F)cc2)C1` (stereo unspecified)?
SUMO Mot1 rescue: inactive; Beta apoptosis: inactive; Efflux pump mplx: inactive; T cruzi repl: inactive

Results for CCCCSc1nc2c(cc1C#N)CCC2 ?
SUMO Mot1 rescue: inactive; WT yeast gro inh: inactive; Beta apoptosis: inactive; Efflux pump mplx: inactive; CSC inhib: inactive

How did CCOC(=O)CC(=O)CSc1nc(C)nc2c1oc1ccccc12 do in these assays?
SUMO Mot1 rescue: inactive; WT yeast gro inh: 83; Beta apoptosis: inactive; Efflux pump mplx: inactive; CSC inhib: inactive; T cruzi repl: inactive

Results for CCCn1c(NC(=O)c2ccc(F)cc2)nc2ccccc21 ?
SUMO Mot1 rescue: inactive; WT yeast gro inh: inactive; Beta apoptosis: inactive; Efflux pump mplx: inactive; CSC inhib: inactive; T cruzi repl: 83.8

Results for C=CCn1c(CCNC(=O)c2ccccc2F)nnc1SCC(=O)Nc1nc2ccccc2s1 ?
SUMO Mot1 rescue: inactive; WT yeast gro inh: inactive; Beta apoptosis: inactive; Efflux pump mplx: inactive; CSC inhib: inactive; T cruzi repl: inactive

Results for COc1ccccc1CNS(=O)(=O)CCNC(=O)c1ccccc1 ?
SUMO Mot1 rescue: inactive; Beta apoptosis: inactive; Efflux pump mplx: inactive; CSC inhib: inactive; T cruzi repl: inactive

How did COc1cc2c(C(=O)Nc3ccc4c(c3)OCO4)cn(CC(C)C)c(=O)c2cc1OC do in these assays?
SUMO Mot1 rescue: 343; Efflux pump mplx: inactive; CSC inhib: inactive; T cruzi repl: inactive

Results for Oc1ccc(-c2cnc(-c3ccc(O)cc3)nc2)cc1 ?
SUMO Mot1 rescue: inactive; Beta apoptosis: inactive; Efflux pump mplx: inactive; CSC inhib: 98; T cruzi repl: inactive

Results for Cc1ccc(CNC(=O)C(Cc2ccccc2)NS(=O)(=O)c2ccc(Br)s2)cc1 (stereo unspecified) ?
SUMO Mot1 rescue: inactive; WT yeast gro inh: 81.0; Beta apoptosis: inactive; Efflux pump mplx: inactive; CSC inhib: inactive; T cruzi repl: inactive

Results for CCN(C[C@H]1N[C@@](Cc2ccccc2)(C(=O)OC)[C@H]2C(=O)N(C)C(=O)[C@@H]12)C(C)=O ?
Efflux pump mplx: inactive

How did CC(C)(C)NC(=O)CCN(/N=C/c1ccccc1)C1=NS(=O)(=O)c2ccccc21 do in these assays?
SUMO Mot1 rescue: inactive; Beta apoptosis: inactive; Efflux pump mplx: inactive; CSC inhib: inactive; T cruzi repl: inactive

Results for CC1CCCCN1C(=O)Cn1cc(/C=C2/C(=O)Nc3ccccc32)c2ccccc21 (stereo unspecified) ?
WT yeast gro inh: 96

Results for CCOc1ccc(S(=O)(=O)N2CCN(Cc3ccc4c(c3)OCO4)CC2)cc1C ?
SUMO Mot1 rescue: 327.7; Beta apoptosis: inactive; Efflux pump mplx: inactive; T cruzi repl: inactive
